Assay results from ChEMBL document CHEMBL4513216, “Probing the Open Global Health Chemical Diversity Library for Multistage-Active Starting Points for Next-Generation Antimalarials” (ACS Infect Dis, 2020).

Assay: Toxicity liver stage against HepG2, at 10uM
Format: cell-based
Set-up: test concentration 10 uM, cell line HepG2-A16-CD81EGFP
Settings: human, HepG2-A16-CD81EGFP cells; read-out: INHIBITION
Procedure, shortened: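 Uninfected HepG2-A16-CD81EGFP cells, 3 × 10^3 per well, 1536-well, plated on prespotted compound at 10 μM final, parasite-free screening media added to match infected plates; puromycin 10 μM positive, DMSO 0.5% negative; run in parallel with 48 h PbLuc assay at 37 °C, 5% CO2; viability by CellTiter-Glo luminescence, normalized to controls.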

| Compound | cytotoxicity at 10 µM [%] |
| --- | --- |
| CCS(=O)(=O)c1ccc2oc([C@H]3CCN(Cc4ccccc4)C3)nc2c1 | 4.03 |
| COc1cccc(NC(=O)c2nc3ccccc3n(C)c2=O)c1 | 4.47 |
| CN(CCc1ccccn1)C(=O)c1cnn(-c2ccccc2F)c1N | -4.85 |
| Cc1csc2cc(C(=O)NC3CC3)cnc12 | -0.697 |
| CNC(=O)c1nc2c(s1)CCN(C(=O)c1cccc(OC)c1)CC2 | 9.84 |
| Cc1nc(CN2C(=O)C[C@@H]3[C@@H]2CCN3S(C)(=O)=O)cs1 | -131 |
| N#Cc1cccc(N2CCCC3(C2)CN(c2nncs2)CCO3)c1 (stereo not drawn) | 0.922 |
| COc1cc(CC(O)CC#N)c(OC)c2c1OCO2 (stereo not drawn) | -6.32 |
| CS(=O)(=O)N1CCN(C(=O)CCC2CCCO2)CC1 (stereo not drawn) | 0.815 |
| CSCCC(C)NC(=O)c1cccc(-c2n[nH]c(C)n2)c1 (stereo not drawn) | 1.31 |
| CN(C)c1cc(C(F)(F)F)nc(N2CCCC2c2ccccn2)n1 (stereo not drawn) | 5.36 |
| COCc1ccccc1NC(=O)CCNC(=O)c1ccoc1 | -3.94 |
| CCN(CC(=O)NC(C)C)C(=O)c1csc(Cc2ccccc2)n1 | -5.43 |
| CN(Cc1nc2ccccc2[nH]1)C(=O)CN(C)c1ccc(Cl)cn1 | -2.66 |
| COc1ccccc1C(NC(=O)CN(C)C(C)C)c1noc(C)n1 (stereo not drawn) | -3.21 |
| Cc1cc(CNC(=O)NCC(O)c2cccc(F)c2)no1 (stereo not drawn) | 3.1 |
| COc1ccc(CN2CCN(Cc3nccn3C)C(C)C2)cc1F (stereo not drawn) | 2.42 |
| O=C(c1ccc(NCc2cccc(F)c2)cc1)N1CCC(CO)CC1 | 6.21 |
| COCCSCC(=O)NCc1ccc(N(C)C)cc1 | 19 |
| CC(=O)c1cc(C(=O)N2CCN(C)Cc3ccccc32)n(C)c1 | 7.85 |
| CN(C)C1CCCN(C(=O)NCCC(C)(C)C)C1 (stereo not drawn) | -0.317 |
| CCOCCNC1(c2ccc(Cl)cc2)CCOCC1 | -3.75 |
| Cc1[nH]ccc1C(=O)NC1CCC(N2C(=O)CCC2=O)CC1 (stereo not drawn) | -3.81 |

| Compound | cytotoxicity at 10 µM [%] |
| --- | --- |
| N#Cc1cnc(NC2CCN(C(=O)C3CCCCC3)CC2)c(Cl)c1 | -3.75 |
| O=C(NCC(O)c1ccc(F)cc1F)c1ccccc1 (stereo not drawn) | 4.15 |
| CCC(C)NC(=O)c1ccc(CNC(=O)COC)cc1 (stereo not drawn) | 10.7 |
| NC(=O)CN1CCC(NC2CSCCc3ccccc32)CC1 (stereo not drawn) | -3.21 |
| Cc1nn(C)c(N2CCOCC2)c1CNC1CCS(=O)(=O)C1 (stereo not drawn) | -3.99 |
| CCc1ccc(C2COCCN2C(=O)NCc2cccc(C#N)c2)o1 (stereo not drawn) | -0.838 |
| O=C(CCc1ccccc1Br)NCC(=O)NCc1ccccc1 | 0.988 |
| O=C(c1ccn(-c2cccc(F)c2)n1)N1CCN(CC2CC2)CC1 | -7.54 |
| CCCn1nc2c(cc1=O)CN(CC(=O)Nc1cc(C)no1)CC2 | -4.59 |
| Cc1cc(NC(=O)c2ccc(Br)cc2F)n(C)n1 | 3.42 |
| CCCNC(=O)COc1ccc(-c2ccccc2)nc1 | 6.16 |
| CCN(CC)C(=O)CN(C)CCn1nc2ccccn2c1=O | -149 |
| O=C(NCCc1cccs1)NC1CCN(c2ncccn2)CC1 | -141 |
| COCCn1ccc(NC(=O)Nc2ccc(C)cc2)n1 | 2.19 |
| Fc1ccc(C2CCCN2Cc2nnnn2C2CC2)cc1 (stereo not drawn) | 15.5 |
| CCOc1ccc(N2CCC(C(O)c3ccccc3)CC2)nn1 (stereo not drawn) | -2.2 |
| O=S(=O)(NCCN1CC=CC1)c1ccc(Cl)cc1 | -6.04 |
| Cc1cc(C(=O)Nc2cccn(Cc3ccccc3)c2=O)no1 | -1.55 |
| O=C(NCC1CCOC1)c1csc(Cc2ccccc2)n1 (stereo not drawn) | -118 |
| CCc1nc(COc2ccc(N(C)C(C)=O)cc2)no1 | -0.408 |
| COCCNC(=O)c1nn(-c2cccc(C(C)C)c2)cc1O | -2.35 |
| CN(C)C(=O)CN1CCCc2c(F)cc(Br)cc21 | -0.682 |
| CN(C)c1ccc(NC(=O)NCc2cccs2)cn1 | -1.15 |

| Compound | cytotoxicity at 10 µM [%] |
| --- | --- |
| O=C(CSc1nnc[nH]1)NCc1cccs1 | 0.284 |
| Cc1ccc(NC(=O)CS(=O)(=O)NC2CCC(C)CC2)nc1 (stereo not drawn) | -9.24 |
| COc1ccc(Br)cc1CCC(=O)N1CCC(O)CC1 | -1.96 |
| Cc1noc(C)c1CCc1nc(C2CCOC2)no1 (stereo not drawn) | -4 |
| CSCCC(NC(N)=O)C(=O)N1CCC(Cc2ccccc2)CC1 (stereo not drawn) | 1.28 |
| CN(CCn1cccn1)S(=O)(=O)c1cccc(F)c1C#N | 3.41 |
| CCCn1nc(-c2nc(COc3ccccc3)no2)ccc1=O | -2.74 |
| O=C1CCC2(CCCN(C(=O)c3ncc[nH]3)C2)CN1CCc1c[nH]cn1 (stereo not drawn) | -2.47 |
| CC(C)=CCCC(C)CN1CCC(n2cc(C(C)(C)O)nn2)CC1 (stereo not drawn) | -2.27 |
| O=C(C1CCCC1)N1CCN(Cc2ccncc2)[C@@H]2CS(=O)(=O)C[C@@H]21 | -1.79 |
| Cc1ccc(S(=O)(=O)NCC2CNCCOC2)cc1Cl (stereo not drawn) | 0.858 |
| COc1ccccc1[C@@H]1CN(C(=O)Cc2csc(C)n2)C[C@H]1C(=O)O | -8.25 |
| CCN1CCN(C[C@@H]2CN(c3ncc(Cl)cc3F)C[C@@H]2CO)CC1 | -7.06 |
| Cc1cc(C2CCC2)nc(NCCC23CCCN2CCC3)n1 | 0.414 |
| CCN(CCO)C(=O)C1CCC(=O)N(Cc2cccc(OC)c2)C1 (stereo not drawn) | -9.49 |
| CCc1cnc(NCC(c2cccnc2)N2CCOCC2)nc1 (stereo not drawn) | 9.6 |
| O=C(Nc1ccccc1OCCc1ccccn1)N1CCOCC1 | 3.18 |
| COc1ccccc1OCCCN1C(=O)CCNC1=O | -3.7 |
| O=C(c1cnc(COc2ccccc2)nc1O)N1CCC(F)(F)CC1 | -3.11 |
| COCC(c1ccccn1)N(C)C(=O)c1cc(-c2ccccc2O)n[nH]1 (stereo not drawn) | -1.84 |
| CC1(C)OC(=O)N(CC(=O)N2CCC(c3ccccc3F)C2)C1=O (stereo not drawn) | 0.189 |
| CCn1c(N)nc2cc(C(=O)NCCNc3ncccc3C)cnc21 | -5.98 |
| CN(C)C(=O)CN1CCN(c2ncccn2)[C@@H]2CS(=O)(=O)C[C@@H]21 | -3.01 |

| Compound | cytotoxicity at 10 µM [%] |
| --- | --- |
| CCOCCNc1nc(-c2ccncc2)nc2c1CCNCC2 | -136 |
| CCO[C@H]1CN(C)C[C@@H]1NC(=O)c1c[nH]nc1C1CCCCC1 | -5.56 |
| CCC1=NOC(CNCc2cnc(-c3ccccc3C)s2)C1 (stereo not drawn) | -5.92 |
| CCc1ccc2nc(C)cc(C(=O)NC3CCCCNC3=O)c2c1 (stereo not drawn) | -8.48 |
| CN(Cc1cnc(N)nc1)C(=O)C1CC(=O)N(Cc2ccncc2)C1 (stereo not drawn) | 0 |
| Nc1cccc(-c2cccc3ccnn23)n1 | -5.74 |
| N#Cc1cccnc1N1CCCC(CO)(Cc2cccc(Cl)c2)C1 (stereo not drawn) | 6.29 |
| O=C1CCC2(CCN(Cc3cscn3)CC2)CN1CCCO | -5.26 |
| C[C@@H]1CN(Cc2ccc(C(F)(F)F)cc2F)CC[C@]1(C)O | 4.54 |
| CN(Cc1nccn1C)c1ccc(-c2nccn2C)nn1 | -6.45 |
| COc1cccc2c1OCC(CNC(=O)CN(C)C1CCCC1)C2 (stereo not drawn) | -147 |
| CNc1ncc(CN(C)C(=O)[C@@]23CNC[C@@H]2CN(C2CCCC2)C3)cn1 | 0.153 |
| COc1ccc2c(c1)OCC(Cc1ccc(N)cn1)C2 (stereo not drawn) | -1.91 |
| CN(C)C[C@@H]1CN(C2CCN(c3ccc(Cl)cc3)CC2)C[C@@H]1CO | -9.14 |
| Cc1ccc([C@H]2CN(C(=O)CC3CCC3)C[C@@H]2N)o1 | 5.89 |
| O=S1(=O)C[C@@H]2[C@H](C1)N(S(=O)(=O)N1CCCC1)CCN2Cc1ccccc1 | -2.59 |
| c1csc(N2CCN(Cc3cc4n(n3)CCNC4)CC2)n1 | -3.59 |
| CCN(CC)C(CNS(=O)(=O)NCc1ccccc1)c1ccco1 (stereo not drawn) | 1.53 |
| Cc1cc(C)c(C(=O)N2CCOCC2c2c(C)nn(C)c2C)o1 (stereo not drawn) | -2.48 |
| O=C(c1ccsc1)N1CCC(Nc2cccnn2)CC1 | -7.58 |
| CC(C)(C)c1ncc(C(=O)NCCNC(=O)c2cccs2)s1 | -1.56 |
| COc1c(CNCCNC(=O)c2cccs2)c(C)nn1C | -0.373 |
| Cc1ncsc1C(=O)NCCNC(=O)Cc1cccc(F)c1 | -0.0716 |

| Compound | cytotoxicity at 10 µM [%] |
| --- | --- |
| CCOc1cc(C)nc(N2CCN(C(=O)Cn3cc(C)cn3)CC2)n1 | -5.43 |
| CN(CC(=O)N1CCCCC1Cn1cccn1)C1CC1 (stereo not drawn) | -3.45 |
| CCn1cnnc1CNC(=O)N1CCC(CN2CCCCCC2)CC1 | -8.57 |
| Cc1nc(C2CCCN2C(=O)CCn2cncn2)no1 (stereo not drawn) | -17.8 |
| Cc1cnn(CC2CCCN2C(=O)c2ccc(F)cc2Cl)c1 (stereo not drawn) | 2.99 |
| Cc1cnn(CC2CN(CC(=O)N(C)Cc3ccsc3)CCO2)c1 (stereo not drawn) | -10.6 |
| CC(Cn1cccn1)NC(=O)NCc1ccc(C(N)=O)cc1 (stereo not drawn) | -3.2 |
| CCn1ccnc1CN1CCN(CC(O)c2cccc(F)c2)CC1 (stereo not drawn) | 0.272 |
| O=C(c1ccccc1-n1cccn1)N1CCC(Nc2cccnn2)CC1 | -15.9 |
| CN(C)c1cc(CNC(=O)c2n[nH]c(=O)c3ccccc23)ccn1 | -3.79 |
| CN(Cc1ccsc1)C(=O)CN1CCCCC1Cn1cccn1 (stereo not drawn) | -1.07 |
| CN(C)CCNC(=O)c1sc2ccccc2c1C1CCC(CN)CC1 (stereo not drawn) | -15.3 |
| CN(Cc1ccco1)C1CCC12CCN(C(=O)c1ccco1)CC2 (stereo not drawn) | -10.9 |
| O=C1[C@H]2CN(Cc3ccc(F)cc3)C[C@H]2CN1c1cncnc1 | -2.32 |
| O=C(NCC1CN(c2ncccn2)Cc2nccn2C1)c1cccnc1 (stereo not drawn) | -143 |
| Cc1noc(C)c1CN1CCO[C@H]2[C@H](Oc3ccccn3)CC[C@@H]21 | -6.69 |
| COc1c(CNC2(c3noc(C)n3)CCC2)c(C)nn1C | 4.2 |
| CCc1cnc(N2C[C@@H](NC(=O)c3cscn3)[C@H]3COC[C@H]32)nc1 | -127 |
| CNC(=O)C(C)(C)N1CCC[C@H]1C(=O)NCCN1CCCC1 | -2.3 |
| O=C(c1cnc2ccccc2c1)N1CCC2(CCN2c2ncccn2)C1 (stereo not drawn) | -122 |
| COc1ccccc1CN1CC[C@]2(C[C@@H](OC)CO2)C1 | -5.35 |
